Test results from ChEMBL document CHEMBL1255334.
Activity calls are given as the source filed them. No cut-off for these calls is given here.

What was measured:
Format in all cases: functional, organism-based
[1] = system: Mycobacterium tuberculosis; test: Antibacterial activity against Mycobacterium tuberculosis containing PZase Val(125)>Phe mutant assessed as at 100 mg/liter
How it was run: (§1)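 Clinical M. tuberculosis isolates first grown on Löwenstein-Jensen medium 3 to 4 weeks at 37°C. Radiometric BACTEC 460 test in acidified PZA test medium. Inoculum: ~McFarland 1 suspension grown in 12B medium until growth index (GI) >300. Paired vials per strain: drug-free control and PZA 100 mg/liter. Read when control GI reached 200. Resistant if PZA-vial GI >11% of control GI, susceptible if <9%.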

[2] = system: Mycobacterium tuberculosis; test: Antibacterial activity against Mycobacterium tuberculosis containing PZase Thr(47)>Ala mutant assessed as at 100 mg/liter; how it was run: as §1
[3] = system: Mycobacterium tuberculosis; test: Antibacterial activity against Mycobacterium tuberculosis containing pncA gene with G insertion between nucleotide -33 and -32 assessed as at 100 mg/liter; how it was run: as §1
[4] = system: Mycobacterium tuberculosis; test: Antibacterial activity against Mycobacterium tuberculosis containing PZase Pro(54)>Leu mutant assessed as at 100 mg/liter; how it was run: as §1
[5] = system: Mycobacterium tuberculosis; test: Antibacterial activity against Mycobacterium tuberculosis containing PZase Ser(65)>Ser mutant assessed as at 100 mg/liter; how it was run: as §1
[6] = system: Mycobacterium tuberculosis; test: Antibacterial activity against Mycobacterium tuberculosis containing pncA gene with C(174)>G mutation assessed as at 100 mg/liter; how it was run: as §1
[7] = system: Mycobacterium tuberculosis; test: Antibacterial activity against Mycobacterium tuberculosis containing PZase Leu(172)>Pro mutant assessed as at 100 mg/liter; how it was run: as §1
[8] = system: Mycobacterium tuberculosis; test: Antibacterial activity against Mycobacterium tuberculosis containing pncA gene with A(-11)>G mutation assessed as at 100 mg/liter; how it was run: as §1
[9] = system: Mycobacterium tuberculosis; test: Antibacterial activity against Mycobacterium tuberculosis containing PZase Phe(58)>Leu mutant assessed as at 100 mg/liter; how it was run: as §1
[10] = system: Mycobacterium tuberculosis; test: Antibacterial activity against Mycobacterium tuberculosis containing PZase Arg(123)>Pro mutant assessed as at 100 mg/liter; how it was run: as §1
[11] = system: Mycobacterium tuberculosis; test: Antibacterial activity against Mycobacterium tuberculosis containing PZase Ile(6)>Thr mutant assessed as at 100 mg/liter; how it was run: as §1
[12] = system: Mycobacterium tuberculosis; test: Antibacterial activity against Mycobacterium tuberculosis containing PZase Val(155)>Gly mutant assessed as at 100 mg/liter; how it was run: as §1
[13] = system: Mycobacterium tuberculosis; test: Antibacterial activity against Mycobacterium tuberculosis containing PZase Met(175)>Thr mutant assessed as at 100 mg/liter; how it was run: as §1
[14] = system: Mycobacterium tuberculosis; test: Antibacterial activity against Mycobacterium tuberculosis containing PZase Thr(142)>Lys mutant assessed as at 100 mg/liter; how it was run: as §1
[15] = system: Mycobacterium tuberculosis; test: Antibacterial activity against Mycobacterium tuberculosis containing PZase Gly(132)>Ser mutant assessed as at 100 mg/liter; how it was run: as §1
[16] = system: Mycobacterium tuberculosis; test: Antibacterial activity against Mycobacterium tuberculosis containing PZase Ser(67)>Pro mutant assessed as at 100 mg/liter; how it was run: as §1
[17] = system: Mycobacterium tuberculosis; test: Antibacterial activity against Mycobacterium tuberculosis containing PZase Tyr(103)>His mutant assessed as at 100 mg/liter; how it was run: as §1
[18] = system: Mycobacterium tuberculosis; test: Antibacterial activity against Mycobacterium tuberculosis containing PZase Pro(54)>Ser mutant assessed as at 100 mg/liter; how it was run: as §1
[19] = system: Mycobacterium tuberculosis; test: Antibacterial activity against Mycobacterium tuberculosis containing PZase Val(125)>Asp mutant assessed as at 100 mg/liter; how it was run: as §1
[20] = system: Mycobacterium tuberculosis; test: Antibacterial activity against Mycobacterium tuberculosis containing PZase Gly(132)>Ala mutant assessed as at 100 mg/liter; how it was run: as §1
[21] = system: Mycobacterium tuberculosis; test: Antibacterial activity against Mycobacterium tuberculosis containing PZase Ile(90)>Ser mutant assessed as at 100 mg/liter; how it was run: as §1
[22] = system: Mycobacterium tuberculosis; test: Antibacterial activity against Mycobacterium tuberculosis containing pncA gene with C insertion between nucleotide -3 and -2 assessed as at 100 mg/liter; how it was run: as §1
[23] = system: Mycobacterium tuberculosis; test: Antibacterial activity against Mycobacterium tuberculosis containing PZase His(51)>Gln mutant assessed as at 100 mg/liter; how it was run: as §1
[24] = system: Mycobacterium tuberculosis; test: Antibacterial activity against Mycobacterium tuberculosis containing pncA gene with GG insertion between nt 391 and 392 assessed as at 100 mg/liter; how it was run: as §1
[25] = system: Mycobacterium tuberculosis; test: Antibacterial activity against Mycobacterium tuberculosis containing PZase Cys(138)>Tyr mutant assessed as at 100 mg/liter; how it was run: as §1
[26] = system: Mycobacterium tuberculosis; test: Antibacterial activity against Mycobacterium tuberculosis containing PZase with In-frame insertion between amino acids 148 and 149 assessed as at 100 mg/liter; how it was run: as §1
[27] = system: Mycobacterium tuberculosis; test: Antibacterial activity against Mycobacterium tuberculosis containing PZase Trp(68)>Arg mutant assessed as at 100 mg/liter; how it was run: as §1
[28] = system: Mycobacterium tuberculosis; test: Antibacterial activity against Mycobacterium tuberculosis containing PZase Ser(65)>Ser frameshift mutant assessed as at 100 mg/liter; how it was run: as §1

Compound: NC(=O)c1cnccn1
- Activity [1]: inactive
- Activity [2]: inactive
- Activity [3]: Active
- Activity [4]: inactive
- Activity [5]: Active
- Activity [6]: inactive
- Activity [7]: inactive
- Activity [8]: inactive
- Activity [9]: inactive
- Activity [10]: inactive
- Activity [11]: inactive
- Activity [12]: inactive
- Activity [13]: inactive
- Activity [14]: inactive
- Activity [15]: inactive
- Activity [16]: inactive
- Activity [17]: inactive
- Activity [18]: inactive
- Activity [19]: inactive
- Activity [20]: inactive
- Activity [21]: inactive
- Activity [22]: Active
- Activity [23]: inactive
- Activity [24]: inactive
- Activity [25]: inactive
- Activity [26]: inactive
- Activity [27]: inactive
- Activity [28]: inactive
